Measured values of several laboratories.
Each line is one published result; the experiments were not run side by side.
Cell line: MCF7
Effect on: cell growth or viability

| Compound | test | conditions | IC50 |
| --- | --- | --- | --- |
| Clc1ccccc1-c1nc2ccccc2[nH]1 | MTT | 48 h | 69 µM |
| COc1cc([C@@H]2c3cc4c(cc3[C@@H](O[C@@H]3O[C@@H]5CO[C@@H](C)O[C@H]5[C@H](O)[C@H]3O)[C@H]3COC(=O)[C@H]23)OCO4)cc(OC)c1O | MTT | 48 h | 32.8 µM |
| Cc1cc(C)n(-c2nc(Nc3ccc(Cl)cc3)nc(-n3nc(C)cc3C)n2)n1 | MTT | 72 h | 2.29 µM |
| Cc1ccc2c(Br)cc(Br)c(O)c2n1 | MTT | 48 h | > 150 µM |
| COc1cc2c(Nc3ccc(NC(=O)c4ccccc4)cc3)ncnc2cc1OCCCN1CCOCC1 | MTS | 48 h | 3.1 µM |
| COc1cc2ncnc(Nc3ccc(F)c(Cl)c3)c2cc1NC(=O)N/N=C/CN(C)C | MTT | 72 h | 5.38 µM |
| CNc1nc2ccccc2n2c(-c3cccc(OC)c3)cnc12 | neutral red | 96 h | 0.217 µM |
| O=S(=O)(NN=Cc1cn(CCN2CCOCC2)c2ccccc12)c1ccc(-c2ccccc2)cc1 | MTT | 48 h | 17.3 µM |
| COc1cccc(-c2nc3ccccc3n2Cc2ccccc2)c1 | MTT | – | 24.8 µM |
| COc1cc(/C=N/c2nc(SC)nn2-c2ccc(C(=O)O)cc2)ccc1O | MTT | – | 29.4 µM |
| CC(=O)O[C@H]1C(=O)[C@@]2(C)[C@H]([C@H](OC(=O)c3ccccc3)[C@]3(O)C[C@H](OC(=O)[C@H](O)[C@@H](NC(=O)c4ccccc4)c4ccccc4)C(C)=C1C3(C)C)[C@]1(OC(C)=O)CO[C@@H]1C[C@@H]2O | MTT | – | 2.35 µM |
| Cc1ccc(-c2csc(Nc3ccc4c(O)ncnc4c3)n2)cc1 | MTT | – | 6.28 µM |
| C=CCn1c(-c2ccc(Cl)c(Cl)c2)nc2ccccc21 | MTT | – | 50 µM |
| CC(=O)O[C@H]1C(=O)[C@@]2(C)[C@H]([C@H](OC(=O)c3ccccc3)[C@]3(O)C[C@H](OC(=O)[C@H](O)[C@@H](NC(=O)c4ccccc4)c4ccccc4)C(C)=C1C3(C)C)[C@]1(OC(C)=O)CO[C@@H]1C[C@@H]2O | – | – | 1 µg/mL |
| Oc1ccccc1-c1ccc2ncnc(Nc3cccc(C(F)(F)F)c3)c2c1 | MTT | 24 h | 7.13 µM |
| CN(C)C/C=N/NC(=O)Nc1cc2c(Nc3ccc(F)c(Cl)c3)ncnc2cc1O[C@H]1CCOC1 | MTT | 72 h | 5.72 µM |
| Cc1ccc2nc(-c3ccc([N+](=O)[O-])cc3)n(Cc3ccccc3)c2c1 | MTT | – | 7.86 µM |
| O=C(N/N=C/c1cccn1CCN1CCCC1)Nc1cc2c(Nc3ccc(F)c(Cl)c3)ncnc2cc1O[C@H]1CCOC1 | MTT | 72 h | 1.2 µM |
| O=C(NC(=S)Nc1ccccc1)c1ccc2ccccc2c1 | – | 48 h | 5.11 µM |
| COc1ccc(-c2nn(-c3ccc(S(C)(=O)=O)cc3)cc2C=N/N=c2\[nH]c(-c3ccc([N+](=O)[O-])cc3)cs2)cc1 | MTT | 48 h | 2.15 µM |
| Cc1ccc2nc(-c3ccc([N+](=O)[O-])cc3)[nH]c2c1 | MTT | 48 h | 10.5 µM |
| COc1nc(OCc2cccc(-c3ccccc3)c2C)ccc1CNCCNC(C)=O | MTT | – | 6.2 µM |
| Cc1ccc2nc(-c3ccc(Cl)cc3)n(Cc3ccccc3)c2c1 | MTT | – | 5.66 µM |
| COc1c2c(cc3c1OCO3)[C@]13C=C[C@H](OC)C[C@H]1N(C2)C[C@H]3OC(=O)c1cccc(C)c1 | WST-1 | – | > 10 µM |
